Reference: ChEMBL document CHEMBL1687794, “Phenotypic and biochemical comparison of the carbapenem-hydrolyzing activities of five plasmid-borne AmpC β-lactamases” (2010)
≈ marks a conversion by molar mass, not a printed value.

Assays:
[1] = Ratio of Kcat to Km for Beta-lactamase CMY-2
Outline: (§1)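 Purified TOP10-expressed AmpC enzymes, assayed spectrophotometrically at 30°C, 100 mM sodium phosphate pH 7.0. Cephaloridine Km and kcat from initial rates via Eadie-Hofstee linearization. For imipenem, Ki replaced Km, measured against cephaloridine as reporter substrate. kcat from initial rates at saturating substrate ([S] = 100 × Km) using undiluted enzyme extract. Efficiency taken as kcat/Km.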

[2] = Ratio of Kcat to Km for Beta-lactamase FOX-1; outline: as §1
[3] = Activity of Beta-lactamase AmpC-B2
Outline: (§2)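 Enzyme source: AmpC genes cloned without native promoter under lacZ control, expressed in E. coli TOP10, purified (FOX-1 by two Q-Sepharose steps, bis-Tris pH 6.8 then Tris-HCl pH 9). Hydrolysis monitored spectrophotometrically at 30°C in 100 mM sodium phosphate pH 7.0 with cephaloridine, ertapenem, imipenem or meropenem. kcat from initial rates at saturating substrate ([S] = 100 × Km).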

[4] = Activity of Beta-lactamase CMY-2; outline: as §2
[5] = Activity of Beta-lactamase FOX-1; outline: as §2
[6] = Ratio of Kcat to Km for Beta-lactamase ACC-1; outline: as §1
[7] = Ratio of Kcat to Km for Beta-lactamase AmpC-B2; outline: as §1
[8] = Ratio of Kcat to Km for Beta-lactamase DHA-1; outline: as §1
[9] = Activity of Beta-lactamase ACC-1
Outline: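 ACC-1 cloned without its native promoter behind the lacZ promoter, expressed in E. coli TOP10 and purified. Ki, Km and kcat measured by UV spectrophotometry at 30°C in 100 mM sodium phosphate pH 7.0. Cephaloridine Km/kcat from initial rates by Eadie-Hofstee analysis. Imipenem Ki measured against cephaloridine reporter substrate; kcat from initial rates at [S] = 100 × Km.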

[10] = Activity of Beta-lactamase ACT-1; outline: as §2
[11] = Activity of Beta-lactamase DHA-1; outline: as §2
[12] = Ratio of Kcat to Km for Beta-lactamase ACT-1; outline: as §1
Escherichia coli [13] = assay: Antimicrobial activity against OmpC/OmpF porin deficient Escherichia coli HB4 transformed with Escherichia coli ECB-1 plasmid carrying ACC-1 by agar dilution method; assay type: functional
Outline: (§3)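 Agar dilution on Mueller-Hinton agar, inoculum 10^4 CFU per spot, interpreted per CLSI. Host is E. coli HB4, which lacks OmpC and OmpF, with or without a cloned ampC gene under the lacZ promoter. Panel: cefoxitin, cefuroxime, cefotaxime, ceftazidime, cefepime, imipenem, ertapenem, meropenem.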

Escherichia coli [14] = assay: Antimicrobial activity against OmpC/OmpF porin deficient Escherichia coli HB4 transformed with Escherichia coli DH10B plasmid carrying DHA-1 by agar dilution method; assay type: functional; outline: as §3
Escherichia coli [15] = assay: Antimicrobial activity against Escherichia coli TOP10 transformed with Escherichia coli ECB-1 plasmid carrying ACC-1 by agar dilution method; assay type: functional
Outline: (§4)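 Agar dilution MICs on Mueller-Hinton agar, 10^4 CFU per spot, read by CLSI guidelines. Strains are wild-type E. coli TOP10, with or without a cloned ampC gene (native promoter removed, lacZ promoter-driven). Antibiotics tested: cefoxitin, cefuroxime, cefotaxime, ceftazidime, cefepime, imipenem, ertapenem, meropenem.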

Escherichia coli [16] = assay: Antimicrobial activity against Escherichia coli TOP10 transformed with Enterobacter asburiae CIP 105006 plasmid carrying ACT-1 by agar dilution method; assay type: functional; outline: as §4
Escherichia coli [17] = assay: Antimicrobial activity against OmpC/OmpF porin deficient Escherichia coli HB4 by agar dilution method; assay type: functional; outline: as §3
Escherichia coli [18] = assay: Antimicrobial activity against OmpC/OmpF porin deficient Escherichia coli HB4 transformed with Enterobacter asburiae CIP 105006 plasmid carrying ACT-1 by agar dilution method; assay type: functional; outline: as §3
Escherichia coli [19] = assay: Antimicrobial activity against Escherichia coli TOP10 transformed with Escherichia coli DH10B plasmid carrying DHA-1 by agar dilution method; assay type: functional; outline: as §4
Escherichia coli [20] = assay: Antimicrobial activity against Escherichia coli TOP10 transformed with Escherichia coli EC-6 plasmid carrying AmpC-B2 by agar dilution method; assay type: functional; outline: as §4
Escherichia coli [21] = assay: Antimicrobial activity against Escherichia coli TOP10 by agar dilution method
Escherichia coli [22] = assay: Antimicrobial activity against OmpC/OmpF porin deficient Escherichia coli HB4 transformed with Escherichia coli pGLK-1 plasmid carrying FOX-1 by agar dilution method; assay type: functional; outline: as §3
Escherichia coli [23] = assay: Antimicrobial activity against Escherichia coli TOP10 transformed with Escherichia coli ECB2 plasmid carrying CMY-2 by agar dilution method; assay type: functional; outline: as §4
Escherichia coli [24] = assay: Antimicrobial activity against OmpC/OmpF porin deficient Escherichia coli HB4 transformed with Escherichia coli EC-6 plasmid carrying AmpC-B2 by agar dilution method; assay type: functional; outline: as §3
Escherichia coli [25] = assay: Antimicrobial activity against OmpC/OmpF porin deficient Escherichia coli HB4 transformed with Escherichia coli ECB2 plasmid carrying CMY-2 by agar dilution method; assay type: functional; outline: as §3
Escherichia coli [26] = assay: Antimicrobial activity against Escherichia coli TOP10 transformed with Escherichia coli pGLK-1 plasmid carrying FOX-1 by agar dilution method; assay type: functional; outline: as §4

| SMILES | MIC (Escherichia coli [13]) [µg/mL] | MIC (Escherichia coli [14]) [µg/mL] | MIC (Escherichia coli [15]) [µg/mL] | MIC (Escherichia coli [16]) [µg/mL] | MIC (Escherichia coli [17]) [µg/mL] | MIC (Escherichia coli [18]) [µg/mL] | MIC (Escherichia coli [19]) [µg/mL] | MIC (Escherichia coli [20]) [µg/mL] | MIC (Escherichia coli [21]) [µg/mL] | MIC (Escherichia coli [22]) [µg/mL] | MIC (Escherichia coli [23]) [µg/mL] | MIC (Escherichia coli [24]) [µg/mL] | MIC (Escherichia coli [25]) [µg/mL] | MIC (Escherichia coli [26]) [µg/mL] | other results |
| --- | --- | --- | --- | --- | --- | --- | --- | --- | --- | --- | --- | --- | --- | --- | --- |
| O=C(Cc1cccs1)N[C@@H]1C(=O)N2C(C(=O)[O-])=C(C[n+]3ccccc3)CS[C@H]12 | – | – | – | – | – | – | – | – | – | – | – | – | – | – | kcat/Km [1]: 3.3e+06 M⁻¹ s⁻¹; kcat/Km [2]: 360000 M⁻¹ s⁻¹; Km [3]: 950 µM; kcat [3]: 240 s⁻¹; Km [4]: 125 µM; kcat [4]: 412 s⁻¹; Km [5]: 630 µM; kcat [5]: 228 s⁻¹; kcat/Km [6]: 330000 M⁻¹ s⁻¹; kcat/Km [7]: 250000 M⁻¹ s⁻¹; kcat/Km [8]: 595000 M⁻¹ s⁻¹; Km [9]: 420 µM; kcat [9]: 140 s⁻¹; Km [10]: 420 µM; kcat [10]: 481 s⁻¹; Km [11]: 330 µM; kcat [11]: 196 s⁻¹; kcat/Km [12]: 1.14e+06 M⁻¹ s⁻¹ |
| CO/N=C(\C(=O)N[C@@H]1C(=O)N2C(C(=O)[O-])=C(C[N+]3(C)CCCC3)CS[C@H]12)c1csc(N)n1 [CEFEPIME] | 4 (≈ 8.32 µM) | 2 (≈ 4.16 µM) | 0.125 (≈ 0.26 µM) | 0.25 (≈ 0.52 µM) | 1 (≈ 2.08 µM) | 4 (≈ 8.32 µM) | 0.064 (≈ 0.133 µM) | 0.06 (≈ 0.125 µM) | 0.06 (≈ 0.125 µM) | 8 (≈ 16.6 µM) | 1 (≈ 2.08 µM) | 1 (≈ 2.08 µM) | – | – | – |
| CO/N=C(\C(=O)N[C@@H]1C(=O)N2C(C(=O)O)=C(COC(C)=O)CS[C@H]12)c1csc(N)n1 [CEFOTAXIME] | 4 (≈ 8.78 µM) | 128 (≈ 281 µM) | 1 (≈ 2.2 µM) | 64 (≈ 141 µM) | 4 (≈ 8.78 µM) | 64 (≈ 141 µM) | 8 (≈ 17.6 µM) | 0.5 (≈ 1.1 µM) | 0.06 (≈ 0.132 µM) | 32 (≈ 70.3 µM) | 128 (≈ 281 µM) | 4 (≈ 8.78 µM) | 256 (≈ 562 µM) | 16 (≈ 35.1 µM) | – |
| CO[C@@]1(NC(=O)Cc2cccs2)C(=O)N2C(C(=O)O)=C(COC(N)=O)CS[C@@H]21 [CEFOXITIN] | 256 (≈ 599 µM) | > 512 | 2 (≈ 4.68 µM) | 512 (≈ 1200 µM) | 256 (≈ 599 µM) | > 512 | 32 (≈ 74.9 µM) | 128 (≈ 299 µM) | 2 (≈ 4.68 µM) | > 512 | 128 (≈ 299 µM) | 512 (≈ 1200 µM) | > 512 | 512 (≈ 1200 µM) | – |
| CC(C)(O/N=C(\C(=O)N[C@@H]1C(=O)N2C(C(=O)[O-])=C(C[n+]3ccccc3)CS[C@H]12)c1csc(N)n1)C(=O)O [CEFTAZIDIME] | 16 (≈ 29.3 µM) | 256 (≈ 468 µM) | 8 (≈ 14.6 µM) | 128 (≈ 234 µM) | 4 (≈ 7.32 µM) | > 512 | 64 (≈ 117 µM) | 1 (≈ 1.83 µM) | 0.06 (≈ 0.11 µM) | 512 (≈ 937 µM) | 256 (≈ 468 µM) | 8 (≈ 14.6 µM) | > 512 | 64 (≈ 117 µM) | – |
| CO/N=C(\C(=O)N[C@@H]1C(=O)N2C(C(=O)O)=C(COC(N)=O)CS[C@H]12)c1ccco1 [CEFUROXIME] | 128 (≈ 302 µM) | > 512 | 1 (≈ 2.36 µM) | 512 (≈ 1210 µM) | 32 (≈ 75.4 µM) | > 512 | 128 (≈ 302 µM) | 128 (≈ 302 µM) | 1 (≈ 2.36 µM) | > 512 | 128 (≈ 302 µM) | 512 (≈ 1210 µM) | > 512 | 256 (≈ 603 µM) | – |
| C[C@@H](O)[C@H]1C(=O)N2C(C(=O)O)=C(S[C@@H]3CN[C@H](C(=O)Nc4cccc(C(=O)O)c4)C3)[C@H](C)[C@H]12 [ERTAPENEM] | 2 (≈ 4.21 µM) | 16 (≈ 33.6 µM) | 0.006 (≈ 0.0126 µM) | 0.016 (≈ 0.0336 µM) | 1 (≈ 2.1 µM) | 256 (≈ 538 µM) | 0.012 (≈ 0.0252 µM) | 0.064 (≈ 0.135 µM) | 0.006 (≈ 0.0126 µM) | 4 (≈ 8.41 µM) | 0.064 (≈ 0.135 µM) | 2 (≈ 4.21 µM) | 256 (≈ 538 µM) | 0.032 (≈ 0.0673 µM) | – |
| C[C@@H](O)[C@H]1C(=O)N2C(C(=O)O)=C(SCCNC=N)C[C@H]12 [IMIPENEM ANHYDROUS] | 0.5 (≈ 1.67 µM) | 2 (≈ 6.68 µM) | – | – | – | 16 (≈ 53.4 µM) | – | 0.125 (≈ 0.418 µM) | – | 0.5 (≈ 1.67 µM) | 0.5 (≈ 1.67 µM) | 0.5 (≈ 1.67 µM) | 32 (≈ 107 µM) | 0.25 (≈ 0.835 µM) | kcat/Km [1]: 40000 M⁻¹ s⁻¹; kcat/Km [2]: 300 M⁻¹ s⁻¹; Km [3]: 35 µM; kcat [3]: 0.08 s⁻¹; Km [4]: 1 µM; kcat [4]: 0.04 s⁻¹; Km [5]: 35 µM; kcat [5]: 0.01 s⁻¹; kcat/Km [7]: 2000 M⁻¹ s⁻¹; kcat [9]: < 0.001 s⁻¹; Km [10]: 3 µM; kcat [10]: 0.02 s⁻¹; kcat [11]: < 0.001 s⁻¹; kcat/Km [12]: 7000 M⁻¹ s⁻¹ |
| C[C@@H](O)[C@H]1C(=O)N2C(C(=O)O)=C(S[C@@H]3CN[C@H](C(=O)N(C)C)C3)[C@H](C)[C@H]12 [MEROPENEM] | 0.5 (≈ 1.3 µM) | 1 (≈ 2.61 µM) | 0.032 (≈ 0.0834 µM) | 0.032 (≈ 0.0834 µM) | 0.032 (≈ 0.0834 µM) | 4 (≈ 10.4 µM) | 0.032 (≈ 0.0834 µM) | 0.032 (≈ 0.0834 µM) | 0.032 (≈ 0.0834 µM) | 0.75 (≈ 1.96 µM) | 0.064 (≈ 0.167 µM) | 0.032 (≈ 0.0834 µM) | 8 (≈ 20.9 µM) | 0.125 (≈ 0.326 µM) | – |
